Activity calls are given as the source filed them. No cut-off for these calls is given here.
Tests used:
[1] = target: T1, Protein cereblon/Histone-lysine N-methyltransferase EZH2 (Homo sapiens) (UniProt Q15910+Q96SW2); assay: PROTAC activity at CRBN E3 ligase/EZH2 in PRC2 complex in human WSUDLCL2 cells assessed as downregulation of RbAp48 expression at 1 uM pretreated with MLN4924 for 4 hrs followed by compound addition and measured after 48 hrs by Western blot analysis; assay type: cell-based
Procedure, shortened: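 WSU-DLCL-2 cells pretreated 4 h with the named inhibitor, then compound added and incubated a further 48 h. EZH2, SUZ12, EED and RbAp48 measured by western blot (nitrocellulose transfer, skim-milk block, primary antibody overnight at 4 °C, chemiluminescent detection).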

[2] = tested on: MDA-MB-468; assay: Downregulation of CENPK mRNA expression in human MDA-MB-468 cells at 10 uM incubated for 48 hrs by qRT-PCR analysis; assay type: functional, cell-based
Procedure, shortened: (§1)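 Cells treated 48 h. Total RNA extracted with Trizol, reverse-transcribed, and SYBR RT-qPCR run: 95 °C 30 s, then 40 cycles of 95 °C 6 s and 60 °C 20 s. mRNA normalized to the DMSO-treated group. Mean SD of three independent experiments, t-test versus DMSO.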

[3] = target: T1, Protein cereblon/Histone-lysine N-methyltransferase EZH2 (Homo sapiens); assay: PROTAC activity at CRBN E3 ligase/EZH2 in PRC2 complex in human WSUDLCL2 cells assessed as induction of EED degradation at 1 uM measured up to 2 hrs by Western blot analysis; assay type: cell-based; conditions: time hrs <=2
[4] = tested on: NCI-H1299; assay: Downregulation of CHEK1 mRNA expression in human NCI-H1299 cells at 10 uM incubated for 48 hrs by qRT-PCR analysis; assay type: functional, cell-based; procedure, shortened: as §1
[5] = target: T1, Protein cereblon/Histone-lysine N-methyltransferase EZH2 (Homo sapiens); assay: PROTAC activity at CRBN E3 ligase/EZH2 in PRC2 complex in human WSUDLCL2 cells assessed as induction of RbAp48 degradation at 10 uM incubated for 48 hrs by Western blot analysis; assay type: cell-based
[6] = target: T1, Protein cereblon/Histone-lysine N-methyltransferase EZH2 (Homo sapiens); assay: PROTAC activity at CRBN E3 ligase/EZH2 in PRC2 complex in human SK-OV-3 cells assessed as reduction in H3K27me3 level at 1 uM incubated for 48 hrs by Western blot analysis; assay type: cell-based
Procedure, shortened: (§2)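 Cells cultured in DMEM or RPMI 1640 with 10% FBS and 1% penicillin-streptomycin, 37 °C, 5% CO2; exposed to 1 μM compound for 48 h. Lysates run on SDS-PAGE and transferred to nitrocellulose. Blocked 2 h in 5% skim milk, primary antibody overnight at 4 °C, then secondary antibody. Chemiluminescent detection of PRC2 subunits and H3K27me3.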

[7] = tested on: MDA-MB-468; assay: Downregulation of TACC3 mRNA expression in human MDA-MB-468 cells at 10 uM incubated for 48 hrs by qRT-PCR analysis; assay type: functional, cell-based; procedure, shortened: as §1
[8] = tested on: Pfeiffer; assay: Upregulation of TNFRSF21 mRNA expression in human Pfeiffer cells at 1 uM incubated for 48 hrs by qRT-PCR analysis; assay type: functional, cell-based
Procedure, shortened: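 WSU-DLCL-2 or Pfeiffer cells treated 48 h. Trizol RNA extraction, reverse transcription, SYBR qPCR (95 °C 30 s; 40 cycles of 95 °C 6 s, 60 °C 20 s). mRNA normalized to DMSO-treated cells; mean ± SD of three independent experiments, t-test.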

[9] = target: T1, Protein cereblon/Histone-lysine N-methyltransferase EZH2 (Homo sapiens); assay: PROTAC activity at CRBN E3 ligase/EZH2 in PRC2 complex in human WSUDLCL2 cells assessed as induction of EED degradation at 1 uM incubated for 48 hrs by Western blot analysis relative to control; assay type: cell-based
Procedure, shortened: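 WSU-DLCL-2 cells exposed to 1 μM compound for 48 h, with DMSO-treated cells as control. Bands quantified by densitometry and normalized to GAPDH. Mean SD from three independent experiments, t-test versus DMSO.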

[10] = target: T1, Protein cereblon/Histone-lysine N-methyltransferase EZH2 (Homo sapiens); assay: PROTAC activity at CRBN E3 ligase/EZH2 in PRC2 complex in human LNCaP cells assessed as induction of SUZ12 degradation by measuring reduction in SUZ12 protein level at 1 uM incubated for 48 hrs by Western blot analysis; assay type: cell-based; procedure, shortened: as §2
[11] = target: T2, Histone-lysine N-methyltransferase EZH1 (Homo sapiens, UniProt Q92800); assay: Inhibition of recombinant full length human N-terminal FLAG-tagged EZH1 in PRC2 complex expressed in baculovirus system using SAM as substrate preincubated for 15 mins followed by substrate addition and measured after 60 mins by AlphaLISA immunodetection assay
T2 sequence (Q92800 whole entry): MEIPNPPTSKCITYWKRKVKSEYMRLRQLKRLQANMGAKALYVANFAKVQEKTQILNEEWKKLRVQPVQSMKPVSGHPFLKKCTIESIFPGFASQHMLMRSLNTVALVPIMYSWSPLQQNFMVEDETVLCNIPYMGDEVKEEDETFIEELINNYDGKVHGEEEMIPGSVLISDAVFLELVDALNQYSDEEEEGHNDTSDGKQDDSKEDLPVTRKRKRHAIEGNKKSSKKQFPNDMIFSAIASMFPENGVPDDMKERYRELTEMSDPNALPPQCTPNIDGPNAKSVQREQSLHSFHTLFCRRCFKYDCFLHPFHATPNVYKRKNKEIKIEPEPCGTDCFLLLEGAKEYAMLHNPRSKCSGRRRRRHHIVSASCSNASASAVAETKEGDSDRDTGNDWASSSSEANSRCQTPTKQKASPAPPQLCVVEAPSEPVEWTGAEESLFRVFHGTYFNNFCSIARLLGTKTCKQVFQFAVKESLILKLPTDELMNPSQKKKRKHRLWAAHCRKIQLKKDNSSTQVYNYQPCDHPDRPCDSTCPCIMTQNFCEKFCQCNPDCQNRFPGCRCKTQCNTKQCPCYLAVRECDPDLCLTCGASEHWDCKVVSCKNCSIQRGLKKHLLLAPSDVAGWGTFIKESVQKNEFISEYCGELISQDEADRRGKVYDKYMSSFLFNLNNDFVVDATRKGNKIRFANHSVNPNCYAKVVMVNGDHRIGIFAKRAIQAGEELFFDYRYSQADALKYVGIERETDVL

[12] = tested on: NCI-H1299; assay: Antiproliferative activity against EZH2-knockdown human NCI-H1299 cells assessed as inhibition of cell growth at 10 uM treated for 9 days by optical microscopic analysis; assay type: functional, cell-based; conditions: time 9.0 day
Procedure, shortened: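 Cells seeded at 5 × 10³ per well, grown 24 h, then exposed to compound at 10 μM for 9 days with medium refreshed. Cells were photographed and counted on days 1, 3, 5, 7 and 9. For lines 1-2, EZH2-targeting or control shRNA was induced in the cells. Mean SD of three independent experiments; t-test against control.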

[13] = target: T1, Protein cereblon/Histone-lysine N-methyltransferase EZH2 (Homo sapiens); assay: PROTAC activity at CRBN E3 ligase/EZH2 in PRC2 complex in human WSUDLCL2 cells assessed as effect on RbAp48 mRNA expression at 1 uM incubated for 48 hrs by RT-qPCR analysis; assay type: cell-based
Procedure, shortened: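 WSU-DLCL-2 cells treated 48 h with 1 μM compound. Total RNA extracted with Trizol and reverse-transcribed. SYBR qPCR run as 95 °C 30 s, then 40 cycles of 95 °C 6 s and 60 °C 20 s. PRC2 subunit mRNA normalized to the DMSO-treated group; mean SD, t-test.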

T1 sequence (Q15910 whole entry, looked up): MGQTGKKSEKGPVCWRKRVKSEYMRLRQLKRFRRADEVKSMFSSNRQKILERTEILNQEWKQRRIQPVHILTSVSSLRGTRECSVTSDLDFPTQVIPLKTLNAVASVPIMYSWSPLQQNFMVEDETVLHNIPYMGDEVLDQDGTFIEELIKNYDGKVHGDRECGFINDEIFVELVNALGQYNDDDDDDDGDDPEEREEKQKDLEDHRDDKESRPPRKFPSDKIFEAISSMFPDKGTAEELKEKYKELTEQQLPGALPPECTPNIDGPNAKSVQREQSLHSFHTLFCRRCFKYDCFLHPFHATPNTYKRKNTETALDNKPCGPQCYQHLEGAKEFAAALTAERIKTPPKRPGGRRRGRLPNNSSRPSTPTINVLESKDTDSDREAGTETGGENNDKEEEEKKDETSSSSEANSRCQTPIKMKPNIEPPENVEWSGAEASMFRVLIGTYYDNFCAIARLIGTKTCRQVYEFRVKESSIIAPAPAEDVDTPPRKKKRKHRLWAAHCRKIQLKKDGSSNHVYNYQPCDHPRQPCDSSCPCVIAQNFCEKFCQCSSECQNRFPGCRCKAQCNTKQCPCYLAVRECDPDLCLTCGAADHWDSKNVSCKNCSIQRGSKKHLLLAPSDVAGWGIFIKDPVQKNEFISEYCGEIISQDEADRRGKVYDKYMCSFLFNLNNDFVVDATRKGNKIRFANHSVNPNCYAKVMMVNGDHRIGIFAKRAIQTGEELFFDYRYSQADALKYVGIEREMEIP
T1 sequence (Q96SW2 whole entry, looked up): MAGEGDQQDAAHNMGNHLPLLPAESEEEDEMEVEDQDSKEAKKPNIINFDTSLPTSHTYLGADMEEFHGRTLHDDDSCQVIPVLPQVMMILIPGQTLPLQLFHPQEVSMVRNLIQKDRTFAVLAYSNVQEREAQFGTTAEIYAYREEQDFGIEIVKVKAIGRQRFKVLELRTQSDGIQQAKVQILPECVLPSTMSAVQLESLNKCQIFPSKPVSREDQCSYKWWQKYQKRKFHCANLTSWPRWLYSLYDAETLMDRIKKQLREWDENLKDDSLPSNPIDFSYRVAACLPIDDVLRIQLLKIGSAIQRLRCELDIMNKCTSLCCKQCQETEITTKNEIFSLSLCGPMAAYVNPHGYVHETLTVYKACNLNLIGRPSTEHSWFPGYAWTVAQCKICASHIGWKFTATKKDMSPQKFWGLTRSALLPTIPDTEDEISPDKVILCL

Activity [1]: inactive | Activity [3]: inactive | Activity [5]: inactive | Activity [6]: Active | Activity [9]: 75% | Activity [10]: Active | IC50 [11]: 179 nM | Activity [13]: inactive
SMILES: CCN(c1cc(-c2ccc(CN3CCN(CCCCCCCOc4cccc5c4C(=O)N(C4CCC(=O)NC4=O)C5=O)CC3)cc2)cc(C(=O)NCc2c(C)cc(C)[nH]c2=O)c1C)C1CCOCC1 (stereo not drawn)
Activity [2]: Active | Activity [4]: Active | Activity [7]: Active | Activity [8]: Active | Activity [12]: Active

— ChEMBL document CHEMBL5038571, “Design and Synthesis of EZH2-Based PROTACs to Degrade the PRC2 Complex for Targeting the Noncatalytic Activity of EZH2” (J Med Chem, 2021)
